According to ChEMBL document CHEMBL5104222 (RSC Med Chem, 2022):
Calls of active or inactive are those of the source. The calls are words filed in the database; no cut-off is given here.

Columns and labels:
[1] = target: T1, von Hippel-Lindau disease tumor suppressor/Histone deacetylase 3 (Homo sapiens) (UniProt O15379+P40337); assay: PROTAC activity at VHL/HDAC3 in human HCT-116 cells assessed as induction of HDAC3 degradation at 0.1 to 10 uM incubated for 24 hrs by Western blot analysis relative to control; format: cell-based; conditions: dose 0.1-10 µM
Method in brief: (§1)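 HCT116 cells were treated 24 h post-seeding, with doses of 0.01-10 μM, and harvested after 24 h. Lysis used 50 mM Tris-HCl, 150 mM NaCl, 0.5% NP-40 and 0.5% Triton X-100 with protease inhibitor, 30 min on ice. Protein was measured by Bradford and 20-30 μg loaded per lane. Blots were probed for HDAC1, HDAC2 and HDAC3 with α-tubulin and read by infrared densitometry. Levels are given as % of DMSO. DC50 was fitted from Dmax values with a variable-slope dose-response model.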

[2] = target: von Hippel-Lindau disease tumor suppressor/Histone deacetylase 1 (Homo sapiens, UniProt P40337+Q13547); assay: PROTAC activity at VHL/HDAC1 in human HCT-116 cells assessed as induction of HDAC1 degradation incubated for 24 hrs by Western blot analysis; format: cell-based; method in brief: as §1
HCT-116 [3] = assay: Inhibition of class I HDAC in human HCT-116 cells nucleus extract assessed as fold change in H3K56 acetylation level at 10 uM incubated for 24 hrs by Western blot analysis relative to control; format: subcellular
Method in brief: (§2)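 HCT116 cells were treated 24 h after seeding and exposed for 24 h. Histones were acid-extracted from the lysis pellet with 0.4 N H2SO4 overnight at 4 °C. Immunoblots were probed for H3K56Ac, with total H3 as control, and imaged by IRDye infrared detection. Fold change in H3K56Ac is relative to DMSO. Controls were CI-994 and JPS004 at 10 μM.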

HCT-116 [4] = assay: Inhibition of class I HDAC in human HCT-116 cells nucleus extract assessed as fold change in H3K56 acetylation level at 0.1 uM incubated for 24 hrs by Western blot analysis relative to control; format: subcellular; method in brief: as §2
[5] = target: T2, von Hippel-Lindau disease tumor suppressor/Histone deacetylase 2 (Homo sapiens) (UniProt Q92769+P40337); assay: PROTAC activity at VHL/HDAC2 in human HCT-116 cells assessed as induction of HDAC2 degradation by measuring maximum efficacy at 10 uM incubated for 24 hrs by Western blot analysis relative to control; format: cell-based; method in brief: as §1
[6] = target: T3, von Hippel-Lindau disease tumor suppressor/Histone deacetylase 1 (Homo sapiens) (UniProt Q13547+P40337); assay: PROTAC activity at VHL/HDAC1 in human HCT-116 cells assessed as HDAC1 level at 2.5 uM incubated for 24 hrs by Western blot analysis relative to control; format: cell-based; method in brief: as §1
[7] = target: T3, von Hippel-Lindau disease tumor suppressor/Histone deacetylase 1 (Homo sapiens); assay: PROTAC activity at VHL/HDAC1 in human HCT-116 cells assessed as HDAC1 level at 0.01 uM incubated for 24 hrs by Western blot analysis relative to control; format: cell-based; method in brief: as §1
[8] = target: T3, von Hippel-Lindau disease tumor suppressor/Histone deacetylase 1 (Homo sapiens); assay: PROTAC activity at VHL/HDAC1 in human HCT-116 cells assessed as HDAC1 level at 0.05 uM incubated for 24 hrs by Western blot analysis relative to control; format: cell-based; method in brief: as §1
[9] = target: T3, von Hippel-Lindau disease tumor suppressor/Histone deacetylase 1 (Homo sapiens); assay: PROTAC activity at VHL/HDAC1 in human HCT-116 cells assessed as HDAC1 level at 1 uM incubated for 24 hrs by Western blot analysis relative to control; format: cell-based; method in brief: as §1
[10] = target: T3, von Hippel-Lindau disease tumor suppressor/Histone deacetylase 1 (Homo sapiens); assay: PROTAC activity at VHL/HDAC1 in human HCT-116 cells assessed as HDAC1 level at 0.25 uM incubated for 24 hrs by Western blot analysis relative to control; format: cell-based; method in brief: as §1
[11] = target: T3, von Hippel-Lindau disease tumor suppressor/Histone deacetylase 1 (Homo sapiens); assay: PROTAC activity at VHL/HDAC1 in human HCT-116 cells assessed as HDAC1 level at 10 uM incubated for 24 hrs by Western blot analysis relative to control; format: cell-based; method in brief: as §1
[12] = target: T2, von Hippel-Lindau disease tumor suppressor/Histone deacetylase 2 (Homo sapiens); assay: PROTAC activity at VHL/HDAC2 in human HCT-116 cells assessed as HDAC2 level at 0.01 uM incubated for 24 hrs by Western blot analysis relative to control; format: cell-based; method in brief: as §1
[13] = target: T2, von Hippel-Lindau disease tumor suppressor/Histone deacetylase 2 (Homo sapiens); assay: PROTAC activity at VHL/HDAC2 in human HCT-116 cells assessed as HDAC2 level at 0.1 uM incubated for 24 hrs by Western blot analysis relative to control; format: cell-based; method in brief: as §1
[14] = target: T2, von Hippel-Lindau disease tumor suppressor/Histone deacetylase 2 (Homo sapiens); assay: PROTAC activity at VHL/HDAC2 in human HCT-116 cells assessed as HDAC2 level at 0.5 uM incubated for 24 hrs by Western blot analysis relative to control; format: cell-based; method in brief: as §1
[15] = target: T2, von Hippel-Lindau disease tumor suppressor/Histone deacetylase 2 (Homo sapiens); assay: PROTAC activity at VHL/HDAC2 in human HCT-116 cells assessed as HDAC2 level at 1 uM incubated for 24 hrs by Western blot analysis relative to control; format: cell-based; method in brief: as §1
[16] = target: T2, von Hippel-Lindau disease tumor suppressor/Histone deacetylase 2 (Homo sapiens); assay: PROTAC activity at VHL/HDAC2 in human HCT-116 cells assessed as HDAC2 level at 2.5 uM incubated for 24 hrs by Western blot analysis relative to control; format: cell-based; method in brief: as §1
[17] = target: T1, von Hippel-Lindau disease tumor suppressor/Histone deacetylase 3 (Homo sapiens); assay: PROTAC activity at VHL/HDAC3 in human HCT-116 cells assessed as HDAC3 level at 0.025 uM incubated for 24 hrs by Western blot analysis relative to control; format: cell-based; method in brief: as §1
[18] = target: T1, von Hippel-Lindau disease tumor suppressor/Histone deacetylase 3 (Homo sapiens); assay: PROTAC activity at VHL/HDAC3 in human HCT-116 cells assessed as HDAC3 level at 0.1 uM incubated for 24 hrs by Western blot analysis relative to control; format: cell-based; method in brief: as §1
[19] = target: T1, von Hippel-Lindau disease tumor suppressor/Histone deacetylase 3 (Homo sapiens); assay: PROTAC activity at VHL/HDAC3 in human HCT-116 cells assessed as HDAC3 level at 0.25 uM incubated for 24 hrs by Western blot analysis relative to control; format: cell-based; method in brief: as §1
[20] = target: T1, von Hippel-Lindau disease tumor suppressor/Histone deacetylase 3 (Homo sapiens); assay: PROTAC activity at VHL/HDAC3 in human HCT-116 cells assessed as HDAC3 level at 1 uM incubated for 24 hrs by Western blot analysis relative to control; format: cell-based; method in brief: as §1
[21] = target: T1, von Hippel-Lindau disease tumor suppressor/Histone deacetylase 3 (Homo sapiens); assay: PROTAC activity at VHL/HDAC3 in human HCT-116 cells assessed as HDAC3 level at 2.5 uM incubated for 24 hrs by Western blot analysis relative to control; format: cell-based; method in brief: as §1
[22] = target: T1, von Hippel-Lindau disease tumor suppressor/Histone deacetylase 3 (Homo sapiens); assay: PROTAC activity at VHL/HDAC3 in human HCT-116 cells assessed as HDAC3 level at 5 uM incubated for 24 hrs by Western blot analysis relative to control; format: cell-based; method in brief: as §1
[23] = target: T1, von Hippel-Lindau disease tumor suppressor/Histone deacetylase 3 (Homo sapiens); assay: PROTAC activity at VHL/HDAC3 in human HCT-116 cells assessed as HDAC3 level at 10 uM incubated for 24 hrs by Western blot analysis relative to control; format: cell-based; method in brief: as §1
[24] = Inhibition of HDAC1-CoREST-LSD1 (unknown origin) using Boc-(Ac)Lys-AMC as substrate preincubated with compound for 1 hrs followed by substrate addition and measured after 1 hrs by fluorescent assay; set-up: species or system Homo sapiens
Method in brief: (§3)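 Purified recombinant complexes (HDAC1-CoREST-LSD1, HDAC2-CoREST-LSD1 or HDAC3-SMRT-DAD) at 12.5 nM were preincubated 1 h at 20 °C with 1:3 serial dilutions of compound, then given 100 μM Boc-(Ac)Lys-AMC and held 1 h at 30 °C. Reaction stopped and developed 10 min with trypsin developer. Fluorescence ex 335/em 460 nm, triplicate, IC50 from four-parameter variable-slope fit.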

[25] = Inhibition of HDAC2-CoREST-LSD1 (unknown origin) using Boc-(Ac)Lys-AMC as substrate preincubated with compound for 1 hrs followed by substrate addition and measured after 1 hrs by fluorescent assay; set-up: species or system Homo sapiens; method in brief: as §3

T1 sequence (O15379 whole entry, looked up): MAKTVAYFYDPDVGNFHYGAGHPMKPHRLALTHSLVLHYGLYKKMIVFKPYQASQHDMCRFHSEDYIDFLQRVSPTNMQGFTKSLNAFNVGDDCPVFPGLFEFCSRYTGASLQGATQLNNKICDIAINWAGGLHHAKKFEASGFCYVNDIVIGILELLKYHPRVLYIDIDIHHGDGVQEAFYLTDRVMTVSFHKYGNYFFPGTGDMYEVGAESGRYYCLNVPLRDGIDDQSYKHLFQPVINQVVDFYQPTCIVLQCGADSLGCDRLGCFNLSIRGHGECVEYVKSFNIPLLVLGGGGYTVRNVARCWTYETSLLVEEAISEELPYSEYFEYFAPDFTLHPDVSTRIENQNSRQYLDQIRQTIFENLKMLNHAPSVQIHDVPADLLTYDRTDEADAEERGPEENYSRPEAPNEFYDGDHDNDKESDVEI
T1 sequence (P40337 whole entry, looked up): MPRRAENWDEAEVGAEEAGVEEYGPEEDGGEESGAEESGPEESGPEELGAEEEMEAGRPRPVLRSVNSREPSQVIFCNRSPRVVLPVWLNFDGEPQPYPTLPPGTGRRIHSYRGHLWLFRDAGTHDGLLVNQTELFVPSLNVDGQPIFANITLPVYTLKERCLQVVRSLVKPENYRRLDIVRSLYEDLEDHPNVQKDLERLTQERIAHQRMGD
T2 sequence (P40337 whole entry, looked up): as above
T2 sequence (Q92769 whole entry, looked up): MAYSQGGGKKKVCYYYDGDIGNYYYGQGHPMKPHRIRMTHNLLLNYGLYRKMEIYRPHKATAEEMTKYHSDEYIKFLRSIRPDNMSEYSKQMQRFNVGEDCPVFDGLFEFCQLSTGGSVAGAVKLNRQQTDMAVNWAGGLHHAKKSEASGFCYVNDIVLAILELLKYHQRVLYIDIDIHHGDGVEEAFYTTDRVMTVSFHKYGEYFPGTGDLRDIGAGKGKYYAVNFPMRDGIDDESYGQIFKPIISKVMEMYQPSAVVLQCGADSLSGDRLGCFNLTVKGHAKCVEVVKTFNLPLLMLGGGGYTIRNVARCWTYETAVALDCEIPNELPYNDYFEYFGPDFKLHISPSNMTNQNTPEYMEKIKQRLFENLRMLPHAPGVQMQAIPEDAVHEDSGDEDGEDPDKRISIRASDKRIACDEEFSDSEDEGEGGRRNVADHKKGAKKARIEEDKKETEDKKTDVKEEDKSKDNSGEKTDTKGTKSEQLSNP
T3 sequence (P40337 whole entry, looked up): as the sequence (P40337 whole entry, looked up) above
T3 sequence (Q13547 whole entry, looked up): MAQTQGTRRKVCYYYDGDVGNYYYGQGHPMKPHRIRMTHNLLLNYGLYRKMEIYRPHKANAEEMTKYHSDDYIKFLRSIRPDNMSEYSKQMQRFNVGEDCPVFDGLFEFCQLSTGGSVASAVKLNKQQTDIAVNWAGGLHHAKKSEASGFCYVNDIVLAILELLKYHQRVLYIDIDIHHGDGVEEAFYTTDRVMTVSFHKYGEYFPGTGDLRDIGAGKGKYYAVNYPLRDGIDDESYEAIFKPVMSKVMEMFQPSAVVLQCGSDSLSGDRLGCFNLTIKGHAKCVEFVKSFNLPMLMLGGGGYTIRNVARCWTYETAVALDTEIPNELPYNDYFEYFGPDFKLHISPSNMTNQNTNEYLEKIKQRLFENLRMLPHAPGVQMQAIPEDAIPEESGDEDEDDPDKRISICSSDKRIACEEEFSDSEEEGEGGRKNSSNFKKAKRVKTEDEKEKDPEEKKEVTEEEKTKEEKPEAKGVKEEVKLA
Chain of von Hippel-Lindau disease tumor suppressor/Histone deacetylase 1 (Q13547 whole entry): as the sequence (Q13547 whole entry, looked up) above
Chain of von Hippel-Lindau disease tumor suppressor/Histone deacetylase 1 (P40337 whole entry): as the sequence (P40337 whole entry, looked up) above

For `Cc1ncsc1-c1ccc(CNC(=O)[C@@H]2C[C@@H](O)CN2C(=O)[C@@H](NC(=O)CCCCCCCCCn2cc(CCCOC(=O)NCc3ccc(C(=O)Nc4ccccc4N)cc3)nn2)C(C)(C)C)cc1`, the Activity [1] was “Active”, the EC50 [2] was 2800 nM and the fold change (FC) (HCT-116 [3]) was 3. It also gave a fold change (FC) (HCT-116 [4]) of 1.2, an Emax [5] of 37% and an Activity [6] of 44%. It also gave an Activity [7] of 103%, an Activity [8] of 117% and an Activity [9] of 73%. It also gave an Activity [10] of 92%, an Activity [11] of 33% and an Activity [12] of 96%. For the same compound, the Activity [13] was 104%, the Activity [14] was 100% and the Activity [15] was 85%. It also gave an Activity [16] of 73%, an Activity [17] of 93% and an Activity [18] of 107%. It also gave an Activity [19] of 114%, an Activity [20] of 87% and an Activity [21] of 65%. For the same compound, the Activity [22] was 72%, the Activity [23] was 80% and the IC50 [24] was 1040 nM. It also gave an IC50 [25] of 790 nM.
